Test results as given in ChEMBL document CHEMBL1126297, “Synthesis and evaluation of analogues of (Z)-1-(4-methoxyphenyl)-2-(3,4,5-trimethoxyphenyl)ethene as potential cytotoxic and antimitotic agents” (J Med Chem, 1992).

What was measured:
Type in all cases: functional
[1] = tested on: A549; assay: Compound was evaluated for cytotoxicity against human A-549 non-small cell lung cancer cell line.; conditions: read-out: ED50 (the source's name)
Outline: (§1)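 MTT colorimetric assay run in the Purdue Cell Culture Laboratory. Poorly water-soluble compounds were serially diluted in DMSO and added as 0.5 μL aliquots per well. Cells were incubated with compound for 6 days before MTT was added. […] The reported ED50 is the mean of two determinations.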

[2] = tested on: MLM; assay: Cytotoxicity against human MLM melanoma cell line.; conditions: read-out: ED50 (the source's name); outline: as §1
[3] = tested on: SK-MEL-5; assay: Compound was evaluated for cytotoxicity against human SKMEL-5 melanoma cell line.; conditions: read-out: ED50 (the source's name); outline: as §1
[4] = species: Bos taurus; assay: Inhibition of tubulin polymerization
Outline: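 Bovine brain tubulin, purified to electrophoretic homogeneity, was preincubated at 37 °C with a range of compound concentrations and then chilled on ice. GTP was added and polymerization followed at 37 °C by turbidity at 350 nm. Extent was read at 20 min against two controls per experiment, and IC50 was determined graphically. Actives were run in ≥3 independent assays, inactives (IC50 > 40 μM) in ≥2.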

[5] = tested on: HT-29; assay: Cytotoxicity against human HT-29 colon cell line.; conditions: read-out: ED50 (the source's name); outline: as §1
[6] = tested on: MCF7; assay: Cytotoxicity against human MCF-7 breast cancer cell line.; conditions: read-out: ED50 (the source's name); outline: as §1

Structure (SMILES)	EC50 [1] [µM]	EC50 [2] [µM]	EC50 [3] [µM]	IC50 [4] [µM]	EC50 [5] [µM]	EC50 [6] [µM]
COc1cc(/C=C/c2ccc(C(C)C)cc2)cc(OC)c1OC	9.8	> 25	11.1	> 40	6.8	18.4
COc1cc(/C=C\c2ccc(C)cc2)cc(OC)c1OC	0.00094	0.0066	0.00083	2	0.0023	0.024
COc1cc(/C=C\c2ccc(C(C)(C)C)cc2)cc(OC)c1OC	1.02	4.32	0.21	> 40	0.88	1.57
COc1cc2ccc3cccc(OC)c3c2c(OC)c1OC	5.7	21.4	1.3	> 40	1.9	1.8
COc1ccc(/C=C(/C(=O)O)c2cc(OC)c(OC)c(OC)c2)cc1	13.9	> 25	9.1	> 40	8.4	12.8
COc1cc(CCc2ccc(SC)cc2)cc(OC)c1OC	0.15	1.3	0.24	> 40	0.4	0.2
COC(=O)/C(=C/c1cccc(OC)c1)c1cc(OC)c(OC)c(OC)c1	1.3	15.5	1.5	> 40	0.7	1.3
COc1ccc(C(=O)c2nccc3c(OC)c(OC)c(OC)cc23)cc1	> 25	> 25	> 25	> 40	> 25	> 25
CCc1ccc(/C=C/c2cc(OC)c(OC)c(OC)c2)cc1	0.13	0.22	0.17	> 40	0.11	1.2
COc1ccc(C2Cc3cc(OC)c(OC)c(OC)c3C2=O)cc1 (stereo not given)	> 25	> 25	> 25	> 40	> 25	> 25
COc1ccc(CC2NCCc3c2cc(OC)c(OC)c3OC)cc1 (stereo not given)	19.3	> 25	> 25	> 40	20.2	> 25
COc1ccc(/C=C\c2cc(OC)c(OC)c(OC)c2)cc1		1.6	2.6	2.5	2.6	
COc1ccc(/C=C\c2cc(OC)c(OC)c(OC)c2)cc1O [COMBRETASTATIN A4]	0.00032	0.00043	0.00014		0.01	0.0056
COc1ccc(/C=C\c2cc(OC)c(O[Si](C)(C)C(C)(C)C)c(OC)c2)cc1	> 25	> 25	> 25	> 40	9	> 25
CCOc1ccc(/C=C\c2cc(OC)c(OC)c(OC)c2)cc1	1.6		2.5	2.7	1.8	9.6
CCOc1ccc(CCc2cc(OC)c(OC)c(OC)c2)cc1	0.19	0.27	0.17	10	0.18	0.19
COc1cc2ccc3c(OC)cccc3c2c(OC)c1OC	> 25	> 25	12	> 40	9.3	14.6

Structure (SMILES)	EC50 [1] [µM]	EC50 [2] [µM]	EC50 [3] [µM]	IC50 [4] [µM]	EC50 [5] [µM]	EC50 [6] [µM]
CNC(=O)/C(=C/c1ccc(OC)cc1)c1cc(OC)c(OC)c(OC)c1	2.4	93	2.4	35	2.6	5
COc1cc(CCc2ccc(OCCN(C)C)cc2)cc(OC)c1OC	> 25	> 25	11.4	> 40	9.8	10.3
COc1cc(/C=C/c2ccc(C(C)(C)C)cc2)cc(OC)c1OC	> 25	> 25	> 25	> 40	> 25	> 25
COC(=O)/C(=C/c1ccc(OC)cc1)c1cc(OC)c(OC)c(OC)c1	1.1	9.6	6.4	> 40	0.5	2
COc1ccc(CC2c3cc(OC)c(OC)c(OC)c3CCN2C)cc1 (stereo not given)	11.4	> 25	8.8	> 40	9.7	22.7
COc1ccc2cc3n(c(=O)c2c1)CCc1c-3cc(OC)c(OC)c1OC	> 25	> 25	> 25	> 40	> 25	> 25
COc1ccc(C(C#N)Cc2cc(OC)c(OC)c(OC)c2)cc1 (stereo not given)	11.5	21.1	6.4	> 40	9.4	14.3
COc1ccc(Cc2cc(OC)c(OC)c(OC)c2)cc1	1.5	1.3	1.2	15	1.3	1.9
COc1ccc(/C=C/c2ccc(OC)c(OC)c2)cc1	11.7	> 25	> 25	> 40	> 25	> 25
CCc1ccc(/C=C\c2cc(OC)c(OC)c(OC)c2)cc1	0.012	0.0075	0.00086	3.4	0.0027	0.072
COc1ccc(Cc2c3cc(OC)c(OC)c(OC)c3cc[n+]2C)cc1	19.5	> 25	2.1	> 40	20.5	> 25
COc1ccc(/C=C/c2cc(OC)c(OC(C)=O)c(OC)c2)cc1	16.4	21	10.2	> 40	11.7	19.4
COc1ccc(/C=C/c2cc(OC)c(OCc3ccccc3)c(OC)c2)cc1	> 25	> 25	> 25	> 40	17.8	> 25
CCCOc1ccc(/C=C\c2cc(OC)c(OC)c(OC)c2)cc1	0.039	0.065	0.014	6	0.028	0.66
COc1ccc(/C=C/c2cc(OC)c(O[Si](C)(C)C(C)(C)C)c(OC)c2)cc1	> 25	> 25	> 25	> 40	> 25	> 25
COc1cc(/C=C\c2ccc(C(C)C)cc2)cc(OC)c1OC				12	2.4	1.4
CCOc1ccc(/C=C/c2cc(OC)c(OC)c(OC)c2)cc1			1.17	> 40	1.49	7.5
